Results gathered from unrelated publications.
Lines come from different studies, so protocols differ.
Target: Serine/threonine-protein kinase Chk2 (CHEK2, Homo sapiens, UniProt O96017)

Compound	test	conditions	remaining binding
CN(C)c1ncc(F)c(-c2cnn3ncccc23)n1	binding	1 µM	100%
CCS(=O)(=O)c1cc2cc(C[C@@](O)(CC(C)(C)c3ccc(F)cc3C(N)=O)C(F)(F)F)[nH]c2cn1	cell-free assay, competition with immobilised ligand	1 µM	84%
CCN1CCN(Cc2ccc(C(=O)Nc3ccc(C)c(Oc4ccc5c(c4)CC(=O)N5)c3)cc2C(F)(F)F)CC1	binding, competition with immobilised ligand	1 µM	100%
O=C(NCc1ncc(C(F)(F)F)cc1Cl)c1ccc2c(c1)C1(CCS(=O)(=O)CC1)[C@H](C1CC1)N2S(=O)(=O)c1ccc(F)cc1	cell-free assay, competition with immobilised ligand	1 µM	100%
O=C(NCCCN1CCOCC1)c1ccc(Nc2nccc(-c3cc4ccccc4s3)n2)cc1	binding, competition with immobilised ligand	1 µM	79%
COc1cnc(Nc2cccc(S(N)(=O)=O)c2)nc1N1CCN(c2ccccc2)CC1	binding, competition with immobilised ligand	1 µM	96%
COc1ncc2cc3ccccc3nc2c1C#N	cell-free assay, competition with immobilised ligand	5 µM	100%
Cc1cnn2ncc(-c3ccnc(N(C)C)n3)c2c1	binding	1 µM	84%
O=C(c1ccc(Nc2nccc(-c3cc4ccccc4s3)n2)cc1)N1CCC(N2CCCC2)CC1	binding, competition with immobilised ligand	1 µM	100%
CCC(=N\O)/C(C)=C/c1ccc(F)cc1	cell-free assay, competition with immobilised ligand	1 µM	85%
C[C@@H](c1ccc(-n2cnc3c(N)ncnc32)cc1)N1CCc2nn(C)c(Cc3ccccc3)c2C1=O	binding, competition with immobilised ligand	0.1 µM	100%
N#Cc1ccc(Nc2ccc3[nH]c(=O)[nH]c3c2)c(Cl)c1	cell-free assay, competition with immobilised ligand	1 µM	100%
O=C(Nc1c[nH]nc1C(=O)NC1CCNCC1)c1cc(F)cc(F)c1	binding, competition with immobilised ligand	1 µM	100%
CC1CCCN1c1nccc(-c2cnn3ncccc23)n1 (stereo not drawn)	binding	1 µM	100%
FC(F)(F)Oc1cccc(-c2cnc3ccc(-c4ccncc4)nn23)c1	cell-free assay, competition with immobilised ligand	5 µM	74%
CC(=O)c1c(NS(C)(=O)=O)c2cc(-c3ccc(Cl)cc3)c(-c3ccc(Cl)cc3Cl)nc2n(C)c1=O	cell-free assay, competition with immobilised ligand	1 µM	100%
C[C@@H]1CCN(c2nccc(-c3cnn4ncccc34)n2)C1	binding	1 µM	71%
COc1cnc(Nc2cccc(S(N)(=O)=O)c2)nc1N1CCN(c2ccccc2)C(=O)C1	binding, competition with immobilised ligand	1 µM	86%
CN(C)c1nccc(-c2cnc3ncccn23)n1	binding	1 µM	79%
COc1cccc(CNC(=O)c2nc3scc(COCc4ccc(C(=O)O)cc4)c3c(=O)[nH]2)c1	cell-free assay, competition with immobilised ligand	1 µM	92%
F[C@@H]1CCN(c2nccc(-c3cnn4ncccc34)n2)C1	binding	1 µM	100%
CO[C@@H](C)c1c(Nc2ccc([C@@H](N(C)C(=O)C3CCS(=O)(=O)CC3)C(F)(F)F)cc2)cnc2cc(Cl)nn12	cell-free assay, competition with immobilised ligand	1 µM	100%
O=C(NCCCN1CCOCC1)c1ccc(Nc2ncc(Cl)c(-c3ccc(Cl)s3)n2)cc1	binding, competition with immobilised ligand	1 µM	82%
N[C@@H]1CCN(c2nccc(-c3cnn4ncccc34)n2)C1	binding	1 µM	100%
